Measured values from ChEMBL document CHEMBL1121847, “Synthesis of thyrotropin-releasing hormone analogues with selective central nervous system effects” (J Med Chem, 1981).

Key:
[1] = Acid dissociation constant was measured; assay type: ADME
Rattus norvegicus [2] = species: Rattus norvegicus; test: CNS activity was measured by the ability to restore the anticonvulsant effect of methazolamide in reserpine treated rats; assay type: functional; parameters: unit not given beside the values
Method in brief: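 Rats pretreated with reserpine received varying doses of analogue, and the read-out was restoration of methazolamide's anticonvulsant activity. Potency is expressed relative to TRH.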

Rattus norvegicus [3] = test: Compound was evaluated in vivo for its ability to stimulate release of [125I]-labeled T3 and T4 after administration of varying doses; assay type: functional
Method in brief: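 Varying doses of analogue were given in vivo, with ¹²⁵I-labeled T₃ and T₄ measured afterwards. Potency is expressed relative to TRH.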

Work on `NC(=O)[C@@H]1CCCN1C(=O)[C@H](Cc1c[nH]cn1)NC(=O)[C@@H]1CCCC(=O)N1` yielded a pKa [1] of 6.18, a CNS activity (Rattus norvegicus [2]) of 4 and a Hormonal activity (Rattus norvegicus [3]) of 1.

Compound `NC(=O)[C@@H]1CSCN1C(=O)[C@H](Cc1c[nH]cn1)NC(=O)[C@@H]1CCCC(=O)N1` [listing 1 of 2 here] has a pKa [1] of 6.1.

In the case of `NC(=O)[C@@H]1CSCN1C(=O)[C@H](Cc1c[nH]cn1)NC(=O)[C@@H]1CCCC(=O)N1` [listing 2 of 2 here], the CNS activity (Rattus norvegicus [2]) is reported as 35 and the Hormonal activity (Rattus norvegicus [3]) is reported as 1.

For `COC(=O)[C@@H]1CCCCN1C(=O)[C@H](Cc1c[nH]cn1)NC(=O)[C@@H]1CCC(=O)N1` [listing 1 of 2 here], the pKa [1] was 6.18.

Compound `COC(=O)[C@@H]1CCCCN1C(=O)[C@H](Cc1c[nH]cn1)NC(=O)[C@@H]1CCC(=O)N1` [listing 2 of 2 here] has a CNS activity (Rattus norvegicus [2]) of 1 and a Hormonal activity (Rattus norvegicus [3]) of 0.2.

`COC(=O)[C@@H]1CCCCN1C(=O)[C@H](Cc1c[nH]cn1)NC(=O)[C@@H]1CCCC(=O)N1` showed a CNS activity (Rattus norvegicus [2]) of 0.9 and a Hormonal activity (Rattus norvegicus [3]) of 0.02.
